The record followed here is ChEMBL document CHEMBL5325402, “Exploration of novel hexahydropyrrolo[1,2-e]imidazol-1-one derivatives as antiviral agents against ZIKV and USUV” (Eur J Med Chem, 2023).

Data set [1] can be described thus: Solubility in i-propanol at 25 degreeC. The class given is physicochemical.
A short description of data set [2]: Solubility in DMSO at 25 degreeC. It is filed as physicochemical.
In data set [3] the test system is Zika virus. As to the kind of experiment: Antiviral activity against ZIKV MR766 infected in African green monkey Vero cells assessed as reduction in viral replication pretreated with virus for 1 hr followed by infection of cells with compound treated-virus for 30 hrs by focus reduction assay. The class given is functional, organism-based. Conditions: for EC90: time 31 hrs.

The subject of data set [4] is Zika virus. The experiment in a line: Antiviral activity against ZIKV MR766 infected in human A549 cells assessed as reduction in viral replication pretreated with virus for 1 hr followed by infection of cells with compound treated-virus for 30 hrs by focus reduction assay. It is filed as functional, organism-based. Conditions: for EC90: time 31 hrs. The method, boiled down:
(§1)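 Dose-response: serial dilutions (100 to 0.13 μM) preincubated 1 h at 37 °C with virus (MOI 0.02), then added to cells for 20 h (USUV) or 30 h (ZIKV) in 2% FBS DMEM. Cells per well: Vero 1.2 × 10^4, A549 1.3 × 10^4, Huh7 1.6 × 10^4. Foci immunostained and counted. EC50/EC90 fitted by variable-slope sigmoidal curve, mean of three independent experiments.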

Data set [5] concerns Usutu virus. As to the kind of experiment: Antiviral activity against USUV 3345 isolate Arb276 infected in human Huh-7 cells assessed as reduction in viral replication pretreated with virus for 1 hr followed by infection of cells with compound treated-virus for 20 hrs by focus reduction assay. The class given is functional, organism-based. Conditions: Usutu virus, 3345, Huh-7; for EC90: time 21 hrs. The method, boiled down:
as §1

Data set [6] is described as follows: Cytotoxicity against African green monkey Vero cells infected with USUV 3345 isolate Arb276 pretreated with virus for 1 hr followed by infection of cells with compound treated-virus for 20 hrs by MTS assay. The class given is toxicity, cell-based. Conditions: chlorocebus sabaeus. The procedure, abridged: (§2)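 MTS viability assay. Cells were treated under the same conditions as the antiviral assays. Absorbance was expressed as % of medium-only cells, and CC50 was derived from the curve. Seeding densities were 1.2 × 10^4/well for Vero, 1.3 × 10^4/well for A549 and 1.6 × 10^4/well for Huh7. DMEM with 2% FBS.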
In general terms: Formazan colour is commonly taken as a measure of viable cells.

The nature of data set [7]: Cytotoxicity against human A549 cells infected with USUV 3345 isolate Arb276 pretreated with virus for 1 hr followed by infection of cells with compound treated-virus for 20 hrs by MTS assay. The class given is toxicity, cell-based. The procedure, abridged:
as §2

The nature of data set [8]: Cytotoxicity against human A549 cells infected with ZIKV MR766 pretreated with virus for 1 hr followed by infection of cells with compound treated-virus for 30 hrs by MTS assay. The class given is toxicity, cell-based. The procedure, abridged: as §2
Data set [9] in a line: Cytotoxicity against human Huh-7 cells infected with USUV 3345 isolate Arb276 pretreated with virus for 1 hr followed by infection of cells with compound treated-virus for 20 hrs by MTS assay. It is filed as toxicity, cell-based. The method, boiled down: as §2
Data set [10] can be described thus: Selectivity index, ratio of CC50 for African green monkey Vero cells infected with ZIKV MR766 to EC50 for ZIKV MR766 infected in African green monkey Vero cells. It is filed as toxicity, cell-based. Conditions: read-out: Ratio CC50/EC50.
A short description of data set [11]: Selectivity index, ratio of CC50 for African green monkey Vero cells infected with USUV 3345 isolate Arb276 to EC50 for USUV 3345 isolate Arb276 infected in African green monkey Vero cells. It is filed as toxicity, cell-based. Conditions: read-out: Ratio CC50/EC50.
Data set [12] deals with Usutu virus. The experiment in a line: Antiviral activity against USUV 3345 isolate Arb276 infected in African green monkey Vero cells assessed as titer reduction in viral progeny production at 15 uM treated for 2 hrs followed by virus removal and subsequent addition of medium containing compound measured after 48 hrs by focus reduction assay. The class given is functional, organism-based. To be noted: time 50.0 hrs. The method, boiled down:
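Vero cells seeded 6.5 × 10^4/well, exposed in duplicate for 2 h at 37 °C to virus (MOI 0.1) mixed with compound at 5 or 15 μM. After three washes, medium containing compound was added for 48 h. Supernatants were clarified and titred on Vero by focus reduction (USUV, FFU/ml) or plaque assay (ZIKV, PFU/ml). DMSO-matched infected controls; mean of three experiments.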

For data set [13], the system named is Zika virus. The experiment in a line: Antiviral activity against ZIKV MR766 infected in African green monkey Vero cells assessed as viral growth inhibition at 0.13 to 100 uM pretreated with cells 24 hrs prior to viral infection by time of addition assay. It is filed as functional, organism-based. Conditions: dose 0.13-100 µM. The procedure, abridged:
(§3)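 Time-of-addition assay in Vero. Serial dilutions (100 to 0.13 μM) were added to cells 24 h or 2 h before infection, during the 2 h infection, or post-infection for 24 h (USUV) or 30 h (ZIKV). Cells were fixed in cold acetone-methanol (50:50) and infected cells detected by indirect immunostaining. EC50/EC90 came from variable-slope sigmoidal fits; mean of three independent experiments.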

Data set [14] relates to Usutu virus. As to the kind of experiment: Antiviral activity against USUV 3345 isolate Arb276 infected in African green monkey Vero cells assessed as viral growth inhibition at 0.13 to 100 uM treated immediately after viral infection for 24 hrs by time of addition assay. Conditions: dose 0.13-100 µM. It is filed as functional, organism-based. The procedure, abridged:
as §3

pEC50: −log10 of the molar value. Values after ≈ are worked out from the molar mass of the structure shown. Active and inactive are the calls of the source. The calls are words filed in the database; no cut-off is given here.

A word on the solubility: it is how much of the substance goes into solution per volume. As a reminder, the pEC50 is the negative decadic logarithm of the EC50, by convention in mol/L. Broadly, the EC90 is the concentration at which the effect reaches the 90% level. Broadly, the CC50 is the concentration at which the toxic effect on the cells reaches its halfway point. In the case of `O=C1C[C@H](c2ccc([C@H]3N(c4ccc([N+](=O)[O-])cc4)C(=O)[C@@H]4CCCN43)cc2)O[C@@H]1CO`, the solubility in data set [1] amounted to 8570 µg/mL (≈ 19.6 mM); in [2], 130 mg/mL (≈ 297 mM). The pEC50 is 5.01 in data set [3], 5.42 in data set [4] and 5.40 in data set [5]. Further, the EC90 in data set [3] is 15.4 µM; in data set [4], 10.2 µM; in data set [5] it was 6.28 µM. The CC50 at 21 h in data set [6], in data set [7] and in data set [9] was above 500 µM in each case. For the same molecule, the CC50 at 31 h in data set [8] is above 500 µM. Further, the selectivity ratio in data set [10] was above 51; in [11], above 181. Further, the result in data set [12], in data set [13] and in [14] was Active.
Regarding `O=C1[C@@H]2CCCN2[C@@H](c2ccc([C@H]3C[C@@H](O)[C@@H](CO)O3)cc2)N1c1ccc([N+](=O)[O-])cc1`, the solubility in data set [1] was determined as 7320 µg/mL (≈ 16.7 mM); in data set [2], 96 mg/mL (≈ 218 mM). Also, the pEC50 in data set [3] is 5.10; in data set [4] it was 5.40; in data set [5], 5.41. Further, the EC90 in data set [3] was determined as 12.3 µM; in data set [4], 10.9 µM; in data set [5] it was 5.77 µM. The CC50 at 21 h in data set [6], in [7] and in data set [9] was above 500 µM throughout. In data set [8], the CC50 at 31 h was above 500 µM. For the same molecule, the figures for the selectivity ratio in data set [10] and in [11] were above 63 and above 198, respectively. In addition, the result in [12], in data set [13] and in data set [14] was Active.
